In one assay the test system is Hepatitis C virus. Description: Antiviral activity against HCV JC1 infected in human Huh7.5 cells assessed as reduction in viral infection treated for 4 hrs followed by compound washout and measured after 3 days by luciferase reporter gene assay. The conditions noted are these: Hepacivirus hominis. It counts as functional, organism-based. In outline: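 Huh-7.5 cells were electroporated with the Luc-Jc1 reporter virus in the presence of compound. After 4 h the inoculum was removed, and the monolayers were washed three times with PBS and given fresh compound-free medium. Cells were lysed at 3 days for luciferase read-out. Runs were in duplicate, reported as mean and standard deviation.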
For orientation: Reporter assays use an easily measured gene product as a stand-in for the process of interest.

A further assay relates to L929. Kind of assay: Cytotoxicity against mouse L929 cells measured after 5 days by MTT assay. It counts as cell-based. (Formazan colour is commonly taken as a measure of viable cells.)
The next assay deals with KB 3-1. Description: Cytotoxicity against human KB3-1 cells measured after 5 days by MTT assay. It counts as functional, cell-based.
The test system of assay [1] is Candida albicans. Description: Antifungal activity against Candida albicans DSM 1665 by serial dilution method. The assay is classed as functional. In outline: (§1)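 Fungi were tested by serial dilution in MYG medium (1.0% phytone peptone, 1.0% glucose, 50 mM HEPES, pH 7.0). The top well held 67 μg/mL final, from a 1 mg/mL stock. Methanol served as negative control. The MIC was recorded.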

The subject of another assay is Mucor hiemalis. Kind of assay: Antifungal activity against Mucor hiemalis DSM 2656 by serial dilution method. The assay is classed as functional. In outline: as §1
The next assay has as its system Bacillus subtilis. Kind of assay: Antibacterial activity against Bacillus subtilis DSM10 by serial dilution method. It counts as functional.
In another assay the test system is Staphylococcus aureus. Description: Antibacterial activity against Staphylococcus aureus Newman by serial dilution method. It counts as functional.
Another assay has as its system SK-OV-3. Description: Cytotoxicity against human SKOV3 cells measured after 5 days by MTT assay. The following applies: SK-OV-3, 120 h. The assay is classed as functional, cell-based.
For the next assay, the system named is MCF7. Description: Cytotoxicity against human MCF7 cells measured after 5 days by MTT assay. The assay is classed as functional, cell-based. The following applies: MCF7, 120 h.
The test system of the next assay is PC-3. Kind of assay: Cytotoxicity against human PC3 cells measured after 5 days by MTT assay. It counts as functional, cell-based. The following applies: PC-3, 120 h.
For a further assay, the system named is Escherichia coli. Description: Antibacterial activity against Escherichia coli DSM1116 by serial dilution method. The assay is classed as functional.
Another assay deals with A549. Kind of assay: Cytotoxicity against human A549 cells measured after 5 days by MTT assay. It counts as functional, cell-based. The conditions noted are these: A549, 120 h.
For a further assay, the system named is Trypanosoma brucei. Kind of assay: Antimicrobial activity against Trypanosoma brucei. It counts as functional.
Assay [2] concerns Candida albicans. Kind of assay: Antifungal activity against amphotericin B-resistant Candida albicans. It counts as functional. In outline:
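Broth serial dilution MIC in 96-well plates using MYG medium for fungi (1.0% phytone peptone, 1.0% glucose, 50 mM HEPES, pH 7.0). Compounds were added as 20 µL aliquots of a 1 mg/mL stock, giving 67 μg/mL final in the first well. Methanol served as negative control.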

Setting [3] is: Mus musculus, L929, 120 h, read-out: IC50.
The mark [4] stands for this setting: Homo sapiens, KB 3-1, 120 h, read-out: IC50.

Converted amounts (≈) assume the structure as drawn. The source made the active and inactive calls. No cut-off for these calls is given here.

As a reminder, the IC50 is the concentration that inhibits the measured activity by half. By MIC is commonly meant the lowest concentration found to suppress growth.

Take `C\C1=C/C=C/C=C/C=C\C=C/[C@H](C)CNC(=O)/C(C)=C/C=C/C=C/C=C\C=C/[C@H](C)CNC1=O`: the result in the assay with Hepatitis C virus was Active. In addition, the IC50 with L929 (setting [3]) came to 32.8 µM; in the assay on KB 3-1 (setting [4]), 6.8 µM; in the assay with SK-OV-3, 14.2 µM; with MCF7 it was 16.4 µM; in the assay on PC-3, 6.3 µM; in the assay with A549, 16.3 µM. For the same compound, the MIC against Candida albicans [1], in the assay on Mucor hiemalis and against Staphylococcus aureus was 66.7 µg/mL (≈ 145 µM) throughout. Besides, the MIC entry with Bacillus subtilis and in the assay on Escherichia coli was “inactive” each time.
With `CC1=C/[C@H](O)[C@H](O)\C=C/C=C/C=C/C=C\C=C/[C@H](C)CNC(=O)\C=C/C=C/1`, the outcome with Hepatitis C virus was inactive. Further, the MIC entry in the assay on Candida albicans [1], in the assay with Mucor hiemalis, with Bacillus subtilis, with Staphylococcus aureus and in the assay on Escherichia coli was “inactive” in each case.
Consider `C/C1=C/C=C/C(C)=C/C=C/C=C\C=C/[C@H](C)CNC(=O)/C(C)=C/C=C/C(C)=C/C=C/C=C\C=C/[C@H](C)CNC1=O`, for which, in the assay on Hepatitis C virus, the outcome was Active. For the same compound, the MIC result in the assay on Candida albicans [1], in the assay on Mucor hiemalis, in the assay with Bacillus subtilis and in the assay on Escherichia coli was “inactive” in each case.
In the case of `CN(C)[C@@H]1C(O)=C(C(N)=O)C(=O)[C@@]2(O)C(O)=C3C(=O)c4c(O)cccc4[C@@](C)(O)[C@H]3[C@H](O)[C@@H]12` [OXYTETRACYCLINE], the MIC against Bacillus subtilis was 2.08 µg/mL (≈ 4.52 µM); in the assay on Staphylococcus aureus it was 0.05 µg/mL (≈ 0.109 µM); against Escherichia coli it was 1.66 µg/mL (≈ 3.61 µM).
In the case of `CC1=C\C=C\C=C\C=C/C=C\[C@H](C)CNC(=O)/C(C)=C/C=C/C=C/C=C\C=C/[C@H](C)CNC(=O)\C(C)=C\1`, the result in the assay with Hepatitis C virus was Active. Also, the IC50 in the assay with L929 (setting [3]) came to 42.2 µM; in the assay on KB 3-1 (setting [4]) it was 5.4 µM; with SK-OV-3, 10 µM; in the assay on MCF7 it was 18.1 µM; in the assay with PC-3, 5 µM; with A549, 32.1 µM. Besides, the MIC result in the assay with Candida albicans [1], in the assay with Mucor hiemalis, in the assay on Bacillus subtilis and in the assay with Escherichia coli was “inactive” in each case. Moreover, the MIC in the assay with Staphylococcus aureus worked out at 16.7 µg/mL (≈ 33.5 µM).
With `CC1=C/[C@H](O)[C@H](O)\C=C/C=C/C=C/C=C\C=C/[C@H](C)CNC(=O)/C=C/C=C/1`, the IC50 result in the assay with L929 (l929) is reported as “Non-Toxic”; in the assay with KB 3-1 (kb 3-1), “Not Active”.
In the case of `CC1=C\C=C\C[C@H](C)NC(=O)/C=C/C=C/C=C/[C@H](C)[C@@H](O)[C@H](O)[C@@H](O)C[C@@H](O)/C=C\C=C\C(C)=C\1`, in the assay with Trypanosoma brucei, the MIC was 0.8 µM (≈ 0.387 µg/mL).
For `C/C(=C\c1csc(C)n1)[C@@H]1C[C@@H]2O[C@]2(C)CCC[C@H](C)[C@H](O)[C@@H](C)C(=O)C(C)(C)[C@@H](O)CC(=O)O1` [PATUPILONE], the IC50 in the assay on L929 (setting [3]) was 0.00075 µM; in the assay on KB 3-1 (setting [4]), 5.3e-05 µM; in the assay with SK-OV-3 it was 0.00024 µM; in the assay on MCF7, 7.4e-05 µM; with PC-3, 0.0022 µM; with A549 it was 0.004 µM.
With `CC1=C\C=C\C=C/C=C\[C@H](C)CNC(=O)/C(C)=C/C=C/C(C)=C/C=C/C=C\C=C/[C@H](C)CNC(=O)\C(C)=C\C=C\1`, the IC50 result is “Non-Toxic” with L929 (l929); 2.4 µM in the assay on KB 3-1 (setting [4]); 5.5 µM in the assay with SK-OV-3; 2.1 µM with PC-3; 6.5 µM with A549. Further, in the assay on Staphylococcus aureus, inhibition of growth (MIC) required 66.7 µg/mL (≈ 124 µM).
For the compound NYSTATIN, the MIC in the assay on Candida albicans [1] worked out at 8.8 µg/mL; in the assay on Mucor hiemalis, 4.16 µg/mL.
For the compound `CC1=C\C=C\C=C\C(C)CNC(=O)/C=C(O)/C=C/C(C)=C/C=C/C(O)C(O)C(O)C(=O)/C=C\C=C\1` (stereo unspecified), in the assay on Candida albicans [2], the MIC was found to be 4 µg/mL (≈ 8.31 µM).

For the origin of these results see ChEMBL document CHEMBL4316652, “Kenalactams A-E, Polyene Macrolactams Isolated from Nocardiopsis CG3” (J Nat Prod, 2019).
